# Activity calls are given as the source filed them. No cut-off for these calls is given here.
# Assays:
# Aminopeptidase N [1] = target: T1, Aminopeptidase N (Homo sapiens, UniProt P15144); assay: Ratio of betastatin IC50 to compound IC50 for APN in human ES-2 cells; type: cell-based
# ES2 [2] = assay: Antiinvasive activity against human ES2 cells in matrigel-coated transwell chamber after 8 hrs by Crystal violet staining-based microscopy; type: functional, cell-based
# Method in brief: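 Invasion assessed in Matrigel-coated Transwell chambers; ES-2 cells allowed to invade the Matrigel and reach the other side of the membrane over 8 h; graded doses tested.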
# [3] = Cytotoxicity against human ES2 cells after 24 hrs by MTT assay; type: functional; settings: ES-2, 24 h
# Aorta = assay: Antiangiogenic activity against Sprague-Dawley rat aortic rings assessed as inhibition of new microvessel growth at 100 ug/ml after 6 days; type: functional, tissue-based
# Method in brief: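 Rat aortic rings embedded on Matrigel; microvessel outgrowth from the ring scored and expressed as inhibition rate versus control; mean with SD from three independent experiments.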
# ES2 [4] = assay: Antimigratory activity against human ES2 cells in transwell chamber at 100 ug/ml after 3 hrs by Crystal violet staining-based microscopy; type: functional, cell-based
# Method in brief: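 ES-2 cells placed in Transwell chambers with 8 µm micropore membranes, no Matrigel coating; cells crossing the membrane counted as migration rate relative to control; mean with SD from three independent experiments.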
# HUVEC [5] = assay: Antiangiogenic activity in HUVEC assessed as inhibition of tube formation at 100 ug/ml after 8 hrs by microscopic analysis; type: functional, cell-based; settings: Homo sapiens
# Method in brief: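 HUVECs plated on Matrigel to form capillary tube-like structures; tubular structure formation scored as inhibition rate versus untreated control; mean with SD from three independent experiments.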
# Aminopeptidase N [6] = target: T1, Aminopeptidase N; assay: Inhibition of APN in human ES-2 cells using L-Leu-p-nitroanilide as substrate incubated for 5 mins prior to substrate addition measured after 1 hr by UV-Vis spectrophotometry; type: cell-based
# Aminopeptidase N [7] = target: T2, Aminopeptidase N (Sus scrofa, UniProt P15145); assay: Inhibition of pig kidney APN using L-Leu-p-nitroanilide as substrate incubated for 5 mins prior to substrate addition measured after 30 mins by UV-Vis spectrophotometry
# T2 sequence (P15145 whole entry): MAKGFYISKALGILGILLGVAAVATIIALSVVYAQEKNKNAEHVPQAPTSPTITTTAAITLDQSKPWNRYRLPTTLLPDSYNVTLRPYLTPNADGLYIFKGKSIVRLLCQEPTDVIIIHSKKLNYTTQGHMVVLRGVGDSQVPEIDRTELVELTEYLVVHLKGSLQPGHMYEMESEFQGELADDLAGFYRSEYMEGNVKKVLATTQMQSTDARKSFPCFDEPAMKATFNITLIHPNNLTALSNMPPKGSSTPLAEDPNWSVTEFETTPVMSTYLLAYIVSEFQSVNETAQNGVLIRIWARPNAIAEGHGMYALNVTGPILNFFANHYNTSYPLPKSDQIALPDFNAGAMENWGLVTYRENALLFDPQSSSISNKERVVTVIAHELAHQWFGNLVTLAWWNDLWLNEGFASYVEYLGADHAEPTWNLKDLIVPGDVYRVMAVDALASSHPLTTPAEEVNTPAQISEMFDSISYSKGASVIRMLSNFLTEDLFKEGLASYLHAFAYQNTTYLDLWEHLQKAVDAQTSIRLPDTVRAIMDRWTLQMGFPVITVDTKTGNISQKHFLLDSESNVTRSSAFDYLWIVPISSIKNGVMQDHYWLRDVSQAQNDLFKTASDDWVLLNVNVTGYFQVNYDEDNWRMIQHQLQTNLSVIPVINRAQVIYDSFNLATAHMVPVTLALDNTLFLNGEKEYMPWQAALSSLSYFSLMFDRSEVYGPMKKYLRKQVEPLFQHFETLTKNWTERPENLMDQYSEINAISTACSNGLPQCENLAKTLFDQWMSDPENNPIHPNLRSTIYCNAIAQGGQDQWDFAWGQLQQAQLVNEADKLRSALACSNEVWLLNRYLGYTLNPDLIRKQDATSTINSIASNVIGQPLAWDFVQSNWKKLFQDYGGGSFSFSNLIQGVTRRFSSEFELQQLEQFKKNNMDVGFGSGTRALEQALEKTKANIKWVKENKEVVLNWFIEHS
# HUVEC [8] = assay: Acute cytotoxicity against HUVEC at 100 ug/ml after 8 hrs by microscopic analysis; type: cell-based; settings: human
# Method in brief: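 Acute cytotoxicity judged by microscopic inspection of treated samples during the assay period on Matrigel.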
# [9] = target: 72 kDa type IV collagenase (Homo sapiens, UniProt P08253); assay: Inhibition of recombinant MMP2 (unknown origin) using […] as substrate incubated for 5 mins prior to substrate addition measured after 60 mins by UV-Vis spectrophotometry
# Chain of 72 kDa type IV collagenase (P08253 whole entry): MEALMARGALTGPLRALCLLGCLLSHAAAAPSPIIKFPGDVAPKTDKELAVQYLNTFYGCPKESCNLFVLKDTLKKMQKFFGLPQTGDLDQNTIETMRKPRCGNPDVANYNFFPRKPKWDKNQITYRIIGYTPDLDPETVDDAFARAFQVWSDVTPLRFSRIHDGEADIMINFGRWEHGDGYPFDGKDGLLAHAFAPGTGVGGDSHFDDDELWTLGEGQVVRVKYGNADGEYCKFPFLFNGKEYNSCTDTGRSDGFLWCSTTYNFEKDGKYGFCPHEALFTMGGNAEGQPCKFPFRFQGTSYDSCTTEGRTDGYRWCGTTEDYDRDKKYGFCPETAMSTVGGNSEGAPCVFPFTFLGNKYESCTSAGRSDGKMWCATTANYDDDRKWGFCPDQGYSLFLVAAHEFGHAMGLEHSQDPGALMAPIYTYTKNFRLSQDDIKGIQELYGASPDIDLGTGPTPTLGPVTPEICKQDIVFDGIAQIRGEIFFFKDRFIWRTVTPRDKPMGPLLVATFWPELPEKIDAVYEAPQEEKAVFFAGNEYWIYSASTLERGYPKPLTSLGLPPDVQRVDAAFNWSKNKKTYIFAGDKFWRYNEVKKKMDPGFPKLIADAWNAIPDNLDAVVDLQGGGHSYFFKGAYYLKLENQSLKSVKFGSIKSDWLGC
# T1 sequence (P15144 whole entry): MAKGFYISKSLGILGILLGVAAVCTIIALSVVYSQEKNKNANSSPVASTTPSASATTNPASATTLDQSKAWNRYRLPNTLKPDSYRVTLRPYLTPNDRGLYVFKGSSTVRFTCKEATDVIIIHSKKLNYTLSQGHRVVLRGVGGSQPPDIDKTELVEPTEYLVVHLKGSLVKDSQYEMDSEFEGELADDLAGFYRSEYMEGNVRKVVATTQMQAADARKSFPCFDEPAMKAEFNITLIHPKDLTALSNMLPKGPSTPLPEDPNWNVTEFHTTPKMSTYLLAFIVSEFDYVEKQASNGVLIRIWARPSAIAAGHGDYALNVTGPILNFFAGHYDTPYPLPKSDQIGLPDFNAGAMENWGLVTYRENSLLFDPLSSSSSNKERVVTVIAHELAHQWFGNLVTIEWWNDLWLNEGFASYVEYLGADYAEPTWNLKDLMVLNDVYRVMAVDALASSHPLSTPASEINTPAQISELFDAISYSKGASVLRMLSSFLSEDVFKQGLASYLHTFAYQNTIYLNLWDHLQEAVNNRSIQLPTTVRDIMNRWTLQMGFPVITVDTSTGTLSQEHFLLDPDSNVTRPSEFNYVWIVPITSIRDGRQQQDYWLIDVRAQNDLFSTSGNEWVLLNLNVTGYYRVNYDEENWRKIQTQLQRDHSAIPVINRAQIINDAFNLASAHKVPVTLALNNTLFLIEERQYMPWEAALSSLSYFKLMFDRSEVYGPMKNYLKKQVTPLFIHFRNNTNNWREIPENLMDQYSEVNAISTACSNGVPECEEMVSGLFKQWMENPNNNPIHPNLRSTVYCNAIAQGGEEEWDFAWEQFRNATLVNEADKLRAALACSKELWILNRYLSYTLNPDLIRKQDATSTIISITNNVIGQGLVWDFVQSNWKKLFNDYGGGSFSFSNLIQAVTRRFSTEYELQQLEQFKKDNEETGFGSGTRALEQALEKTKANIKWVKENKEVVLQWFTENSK
Ratio IC50 (Aminopeptidase N [1]),IC50 (Aminopeptidase N [6]),IC50 (Aminopeptidase N [7]),IC50 [9],SMILES,Activity (ES2 [2]),GI50 [3],Activity (Aorta),Activity (ES2 [4]),Activity (HUVEC [5]),Activity (HUVEC [8])
10,3 µM,0.85 µM,> 500 µM,CC(C)C[C@H](NC(=O)NCc1ccccc1)C(=O)NO,Dose-dependent effect,> 1000 µM,Active,inactive,Active,Non-toxic
–,–,–,–,CC(C)C[C@H](NC(=O)[C@@H](O)[C@H](N)Cc1ccccc1)C(=O)O [UBENIMEX],Dose-dependent effect,350 µM,Active,inactive,Active,Non-toxic

# Source: ChEMBL document CHEMBL2390954, “Discovery of a synthetic Aminopeptidase N inhibitor LB-4b as a potential anticancer agent” (Bioorg Med Chem Lett, 2013)
